Article PMC3929337 (Biochemistry, 2014)

Experiments:
[1] = tested on: Aβ peptide variants in PS1 mutant-expressing cell lines; details: cited from earlier work
[2] = tested on: Notch 1 receptor (NΔE) proteolysis, NICD; experiment: Cell-based Notch proteolytic processing assay; set-up: species or system human; details: H4-APP751/NΔE cells, 24 h; lowest concentration tested
Method in brief: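 H4 human neuroglioma cells stably overexpressing human APP751 were transfected with Myc-tagged NΔE Notch and treated for a further 24 h with serially diluted test compound, DMSO vehicle, or a dipeptidic γ-secretase inhibitor as positive control. Concentrations ranged up to 30 μM. Cells were harvested 48 h post-transfection. Lysates were Western blotted with anti-Myc for NΔE/NICD, an APP C-terminal antibody for holo-APP, C99 and C83, and anti-β-actin as loading control.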

## CC(C)CC[C@H](c1ccc(Cl)cc1)N1CC[C@@H](CC(=O)O)C[C@H]1c1ccc(C(F)(F)F)cc1 [GSM-1]
[1]; G384A PS1 mutant
  effect on Aβ peptide variants, G384A PS1 mutant: effectively lowered Aβ42, Aβ40, and Aβ37
[1]; PS1 mutants L166P and N135S
  effect on Aβ38 levels, PS1 mutants L166P and N135S: increases in Aβ38 levels
  inhibition of Aβ42, PS1 mutants L166P and N135S: resistant

## COc1cc(/C=C2\CCCN([C@@H](C)c3ccc(F)cc3)C2=O)ccc1-n1cnc(C)c1 [Eisai]
[1]
  effects on Aβ38 and Aβ42 in PS1 mutant cell lines: behaved like the “TorreyPines” compound

## C[C@H](NC(=O)Cc1cc(F)cc(F)c1)C(=O)NC(C(=O)OC(C)(C)C)c1ccccc1 (stereo partly drawn) [DAPT, N-[N-(3,5-difluorophenacetyl)-L-alanyl]-S-phenylglycine tert-butyl ester]
[2]
  concentration at which inhibition of NICD occurred: ≤ 300 nM
